Test results reported in ChEMBL document CHEMBL4219118, “Cathepsin B inhibitors: Further exploration of the nitroxoline core” (Bioorg Med Chem Lett, 2018).
The source made the active and inactive calls. The rule behind the calls is not given here.

What was measured:
[1] = tested on: MCF-10A-neoT; assay: Cytotoxicity against human MCF10AneoT cells assessed as decrease in cell viability after 72 hrs by MTS assay; assay type: cell-based
[2] = molecular target: T1, Cathepsin B (Homo sapiens, UniProt P07858); assay: (§1) Inhibition of cathepsin B in human MCF-10A neoT cells assessed as proteolysis of extracellular membrane by measuring decrease in intracellular degradation of DQ-collagen 4 at 50 uM incubated for 2 hrs followed by DQ-collagen addition measured for 2 hrs by propidium iodide staining based flow cytometry relative to control; assay type: cell-based
Outline: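 MCF-10A neoT cells (6 × 10⁴) treated with compound or DMSO. Intracellular DQ-collagen IV degradation measured by flow cytometry, with unlabeled cells as background. Reduction expressed versus DMSO. Mean of n = 3, run in duplicate.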

[3] = molecular target: T1, Cathepsin B; assay: Mixed inhibition of recombinant human cathepsin B endopeptidase activity assessed as inhibitory constant for enzyme-inhibitor complex using Z-Arg-Arg-AMC as substrate in presence of pH 6 phosphate buffer by fluorescence assay
[4] = molecular target: T1, Cathepsin B; assay: Mixed inhibition of recombinant human cathepsin B exopeptidase activity assessed as inhibitory constant for enzyme-substrate-inhibitor complex using Abz-Gly-Ile-Val-Arg-Ala-Lys(Dnp)-OH as substrate in presence of pH 5 acetate buffer by fluorescence assay
[5] = molecular target: T1, Cathepsin B; assay: Mixed inhibition of recombinant human cathepsin B endopeptidase activity assessed as inhibitory constant for enzyme-substrate-inhibitor complex using Z-Arg-Arg-AMC as substrate in presence of pH 6 phosphate buffer by fluorescence assay
[6] = molecular target: T1, Cathepsin B; assay: Mixed inhibition of recombinant human cathepsin B exopeptidase activity assessed as inhibitory constant for enzyme-inhibitor complex using Abz-Gly-Ile-Val-Arg-Ala-Lys(Dnp)-OH as substrate in presence of pH 5 acetate buffer by fluorescence assay
[7] = tested on: U-87 MG; assay: Cytotoxicity against human U87MG cells assessed as decrease in cell viability after 72 hrs by MTS assay; assay type: cell-based; details: u-87mg atcc
[8] = molecular target: T1, Cathepsin B; assay: Competitive inhibition of recombinant human cathepsin B endopeptidase activity assessed as inhibitory constant for enzyme-inhibitor complex using Z-Arg-Arg-AMC as substrate in presence of pH 4.5 acetate buffer by fluorescence assay
Outline: (§2)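 Recombinant cathepsin B endopeptidase activity assayed with the small substrate Z-Arg-Arg-AMC at pH 4.5. Acidic conditions chosen to shift the enzyme toward the closed (exopeptidase) conformation. Ki reported.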

[9] = molecular target: T1, Cathepsin B; assay: Inhibition of cathepsin B in human MCF-10A neoT cells assessed as proteolysis of extracellular membrane by measuring decrease in extracellular degradation of DQ-collagen 4 at 5 uM incubated for 6 hrs measured for 2 hrs by fluorescence based spectrofluorimetric assay relative to control; assay type: cell-based
Outline: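 MCF-10A neoT cells (5 × 10⁴) incubated with DQ-collagen IV in the presence of compound or DMSO. Extracellular degradation product read by spectrofluorimetry. Mean of n = 3, six replicates per experiment.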

[10] = molecular target: T1, Cathepsin B; assay: Non-competitive inhibition of recombinant human cathepsin B exopeptidase activity assessed as inhibitory constant for enzyme-substrate-inhibitor complex using Abz-Gly-Ile-Val-Arg-Ala-Lys(Dnp)-OH as substrate in presence of pH 5 acetate buffer by fluorescence assay
[11] = molecular target: T1, Cathepsin B; assay: Non-competitive inhibition of recombinant human cathepsin B exopeptidase activity assessed as inhibitory constant for enzyme-inhibitor complex using Abz-Gly-Ile-Val-Arg-Ala-Lys(Dnp)-OH as substrate in presence of pH 5 acetate buffer by fluorescence assay
[12] = tested on: MCF-10A-neoT; assay: Antiinvasive activity against human MCF10AneoT cells at 5 uM incubated for 1 hr measured every 15 mins for 72 hrs by real time xCELLigence assay relative to control; assay type: functional
Outline: (§3)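 MCF-10A neoT cells (3 × 10⁴) seeded on Matrigel-coated (1 mg/mL) upper compartments of CIM-plates. Compound or DMSO (0.05%) added to growth medium in both upper and lower compartments. Invasion followed by impedance (cell index) for 72 h. Slopes (1/h) between 4 and 14 h converted to percentage invasion versus DMSO. Means of n = 2, each run in triplicate.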

[13] = molecular target: T2, Pro-cathepsin H (Homo sapiens, UniProt P09668); assay: Non-competitive inhibition of human liver cathepsin H assessed as inhibitory constant for enzyme-inhibitor complex using R-AMC as substrate in presence of pH 6 phosphate buffer by fluorescence assay
T2 sequence (P09668 whole entry): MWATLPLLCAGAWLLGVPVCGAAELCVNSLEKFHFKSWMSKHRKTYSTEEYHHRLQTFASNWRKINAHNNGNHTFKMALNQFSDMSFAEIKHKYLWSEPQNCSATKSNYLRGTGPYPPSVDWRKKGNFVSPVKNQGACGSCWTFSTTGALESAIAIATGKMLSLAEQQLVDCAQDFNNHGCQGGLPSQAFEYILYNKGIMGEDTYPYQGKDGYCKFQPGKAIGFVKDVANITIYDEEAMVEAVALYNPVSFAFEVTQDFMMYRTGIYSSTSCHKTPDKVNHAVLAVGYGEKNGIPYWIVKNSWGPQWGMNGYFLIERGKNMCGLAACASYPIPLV

[14] = molecular target: T2, Pro-cathepsin H; assay: Non-competitive inhibition of human liver cathepsin H assessed as inhibitory constant for enzyme-substrate-inhibitor complex using R-AMC as substrate in presence of pH 6 phosphate buffer by fluorescence assay
[15] = molecular target: Procathepsin L (Homo sapiens, UniProt P07711); assay: Competitive inhibition of recombinant human cathepsin L expressed in Escherichia coli assessed as inhibitory constant for enzyme-inhibitor complex using Z-FR-AMC as substrate in presence of pH 6 phosphate buffer by fluorescence assay
Sequence of Procathepsin L (P07711 whole entry): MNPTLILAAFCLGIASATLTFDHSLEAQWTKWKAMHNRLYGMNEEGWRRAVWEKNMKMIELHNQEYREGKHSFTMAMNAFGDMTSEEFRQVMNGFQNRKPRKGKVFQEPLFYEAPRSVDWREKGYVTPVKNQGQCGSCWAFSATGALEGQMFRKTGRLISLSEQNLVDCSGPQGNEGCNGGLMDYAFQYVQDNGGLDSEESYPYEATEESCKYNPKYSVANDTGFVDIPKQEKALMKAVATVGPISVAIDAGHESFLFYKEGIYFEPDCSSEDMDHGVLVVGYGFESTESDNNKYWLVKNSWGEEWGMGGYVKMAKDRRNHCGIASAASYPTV

[16] = molecular target: T1, Cathepsin B; assay: Uncompetitive inhibition of recombinant human cathepsin B endopeptidase activity assessed as inhibitory constant for enzyme-substrate-inhibitor complex using Z-Arg-Arg-AMC as substrate in presence of pH 6 phosphate buffer by fluorescence assay
[17] = molecular target: T1, Cathepsin B; assay: Uncompetitive inhibition of recombinant human cathepsin B exopeptidase activity assessed as inhibitory constant for enzyme-substrate-inhibitor complex using Abz-Gly-Ile-Val-Arg-Ala-Lys(Dnp)-OH as substrate in presence of pH 5 acetate buffer by fluorescence assay
[18] = molecular target: T1, Cathepsin B; assay: Inhibition of recombinant human cathepsin B endopeptidase activity assessed as inhibitory constant for enzyme-inhibitor complex using Z-Arg-Arg-AMC as substrate in presence of pH 4.5 acetate buffer by fluorescence assay; outline: as §2
[19] = molecular target: T1, Cathepsin B; assay: Inhibition of recombinant human cathepsin B endopeptidase activity assessed as inhibitory constant for enzyme-substrate-inhibitor complex using Z-Arg-Arg-AMC as substrate in presence of pH 6 phosphate buffer by fluorescence assay
[20] = molecular target: T1, Cathepsin B; assay: as §1, with “25” for “50”; assay type: cell-based
Outline: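 Intracellular DQ-collagen IV degradation in MCF-10A neoT cells (6 × 10⁴) treated with compound or DMSO, read by flow cytometry. Unlabeled cells served as background. Reduction in intracellular signal reported against DMSO as mean ± SEM, n = 3 experiments, each in duplicate.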

[21] = molecular target: T1, Cathepsin B; assay: Inhibition of cathepsin B in human MCF-10A neoT cells assessed as proteolysis of extracellular membrane by measuring decrease in extracellular degradation of DQ-collagen 4 at 2.5 uM incubated for 6 hrs measured for 2 hrs by fluorescence based spectrofluorimetric assay; assay type: cell-based
Outline: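 MCF-10A neoT cells (5 × 10⁴) exposed to compound or DMSO vehicle control with DQ-collagen IV. Fluorescence of the extracellular cleavage product measured by spectrofluorimetry. Mean ± SEM of n = 3 experiments, each in six replicates.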

[22] = tested on: MCF-10A-neoT; assay: Antiinvasive activity against human MCF10AneoT cells at 2.5 uM incubated for 1 hr measured every 15 mins for 72 hrs by real time xCELLigence assay relative to control; assay type: functional, cell-based; outline: as §3
[23] = molecular target: T1, Cathepsin B; assay: Non-competitive inhibition of recombinant human cathepsin B endopeptidase activity assessed as inhibitory constant for enzyme-inhibitor complex using Z-Arg-Arg-AMC as substrate in presence of pH 6 phosphate buffer by fluorescence assay
[24] = molecular target: T1, Cathepsin B; assay: Non-competitive inhibition of recombinant human cathepsin B endopeptidase activity assessed as inhibitory constant for enzyme-substrate-inhibitor complex using Z-Arg-Arg-AMC as substrate in presence of pH 6 phosphate buffer by fluorescence assay
[25] = molecular target: T1, Cathepsin B; assay: Inhibition of recombinant human cathepsin B exopeptidase activity assessed as residual activity at 50 uM using Abz-Gly-Ile-Val-Arg-Ala-Lys(Dnp)-OH as substrate in presence of pH 5 acetate buffer by fluorescence assay relative to control
[26] = molecular target: T1, Cathepsin B; assay: Inhibition of recombinant human cathepsin B endopeptidase activity assessed as residual activity at 50 uM using Z-Arg-Arg-AMC as substrate in presence of pH 6 phosphate buffer by fluorescence assay relative to control

N#CCN(Cc1ccccc1)C(=O)c1cc([N+](=O)[O-])c2cccnc2c1O
Activity [1]: Non-Toxic | inhibition [2]: < 10% | Ki [3]: 182 µM | Ki [4]: 32 µM | Ki [5]: 64 µM | Ki [6]: 185 µM | Activity [7]: Non-Toxic | Ki ([8]; read-out: Ki): 132 µM | inhibition [9]: 60%

CN(CC#N)C(=O)c1ccc2c([N+](=O)[O-])cc([N+](=O)[O-])c(O)c2n1
Ki [3]: 341 µM | Ki [4]: 109 µM | Ki [5]: 122 µM | Ki [6]: 257 µM

N#CCNC(=O)c1ccc2c([N+](=O)[O-])ccc(O)c2n1
Ki [10]: 190 µM | Ki [3]: 180 µM | Ki [5]: 116 µM | Ki [11]: 190 µM

N#CC1(NC(=O)c2cc([N+](=O)[O-])c3cccnc3c2O)CC1
Activity [1]: Non-Toxic | Activity [12]: 70% | Ki [13]: 329 µM | inhibition [2]: 15% | Ki [10]: 185 µM | Ki [14]: 329 µM | Ki [15]: 195 µM | Activity [7]: Non-Toxic | Ki [16]: 124 µM | Ki [8]: Not Active | inhibition [9]: Active | Ki [11]: 185 µM

CC(=O)c1ccc(-c2occc2-c2ccc([N+](=O)[O-])c3cccnc23)cc1
Ki [17]: 11 µM | Ki [16]: 46 µM | Ki [18]: Not Active | Ki [19]: Not Active

CC1CCN(C(=O)c2cc([N+](=O)[O-])c3cccnc3c2O)CC1
Ki [10]: 162 µM | Ki [3]: 143 µM | Ki [5]: 94 µM | Ki [11]: 162 µM

CC(=O)c1ccc(-c2cc(-c3ccc([N+](=O)[O-])c4cccnc34)c(-c3ccc(C(C)=O)cc3)o2)cc1
Ki [17]: 13 µM | Ki [16]: 39 µM | Ki [18]: Not Active | Ki [19]: Not Active

O=C(c1cc([N+](=O)[O-])c2cccnc2c1O)N1CCCCC1
Ki [10]: 364 µM | Ki [3]: 311 µM | Ki [5]: 171 µM | Ki [11]: 364 µM

N#Cc1ccc2c([N+](=O)[O-])ccc(O)c2n1
Ki [10]: 214 µM | Ki [3]: 142 µM | Ki [5]: 68 µM | Ki ([8]; read-out: Ki): 123 µM | Ki [11]: 214 µM

N#CC1(NC(=O)c2ccc3c([N+](=O)[O-])ccc(O)c3n2)CC1
Ki [10]: 154 µM | Ki [3]: 157 µM | Ki [5]: 66 µM | Ki [11]: 154 µM

N#Cc1ccc2c([N+](=O)[O-])cc([N+](=O)[O-])c(O)c2n1
Ki [10]: 192 µM | Ki [16]: 39 µM | Ki [11]: 192 µM

CCCNC(=O)[C@H]1O[C@@H]1C(=O)N[C@H](C(=O)N1CCC[C@H]1C(=O)O)[C@@H](C)CC
Activity [12]: 40% | inhibition [2]: inactive

Cc1ccc2c([N+](=O)[O-])ccc(O)c2n1
Activity [1]: Non-Toxic | inhibition [20]: 80% | Ki [13]: 89 µM | Ki [14]: 89 µM | Ki [3]: 181 µM | Ki [4]: 77 µM | Ki [15]: 122 µM | Ki [5]: 99 µM | Ki [6]: 469 µM | Activity [7]: Non-Toxic | inhibition [21]: Active | Ki ([8]; read-out: Ki): 153 µM | Activity [22]: inactive

N#CCN(Cc1ccccc1)C(=O)c1ccc2c([N+](=O)[O-])cc([N+](=O)[O-])c(O)c2n1
Activity [1]: Non-Toxic | inhibition [2]: inactive | Ki [4]: 35 µM | Ki [6]: 154 µM | Activity [7]: Non-Toxic | Ki [16]: 9 µM | Ki ([8]; read-out: Ki): 163 µM | inhibition [9]: Active

COCCCOc1cc(-c2ccc([N+](=O)[O-])c3cccnc23)ccc1OC
Ki [23]: 323 µM | Ki [4]: 22 µM | Ki [6]: 118 µM | Ki [24]: 323 µM

CN(CC#N)C(=O)c1ccc2c([N+](=O)[O-])ccc(O)c2n1
Ki [10]: 205 µM | Ki [3]: 102 µM | Ki [5]: 263 µM | Ki [11]: 205 µM

CCCNC(=O)[C@H]1O[C@@H]1C(=O)N[C@H](C(=O)N1CCC[C@H]1C(=O)OC)[C@@H](C)CC
inhibition [2]: Active

N#CCN(Cc1ccccc1)C(=O)c1ccc2c([N+](=O)[O-])ccc(O)c2n1
Ki [4]: 18 µM | Ki [6]: 156 µM | Ki [16]: 34 µM

N#CCNC(=O)c1ccc2c([N+](=O)[O-])cc([N+](=O)[O-])c(O)c2n1
Ki [23]: 160 µM | Ki [4]: 34 µM | Ki [6]: 201 µM | Ki ([8]; read-out: Ki): 29 µM | Ki [24]: 160 µM

COCCN(CC1CCN(Cc2nc3ccccc3s2)CC1)C(=O)c1cc([N+](=O)[O-])c2cccnc2c1O
Ki [10]: 181 µM | Ki [3]: 200 µM | Ki [5]: 41 µM | Ki [11]: 181 µM

O=[N+]([O-])c1ccc(O)c2ncccc12
Activity [25]: 24.7% | Activity [26]: 21.9%
